Bioassay records as filed in PubChem.
TMEM16A act: activates or potentiates the mouse TMEM16A chloride channel; HEK293 TMEM16A/YFP-H148Q/I152L, iodide quench fluorescence; active compounds read low; B-score at 10 µM; 340,000 compounds, 0.3% hits; AID 623877;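 active = fluorescence-ratio B-score plate-corrected deviation score at least 3 library SD below zero, with starting fluorescence score within 5 deviations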;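 also: channel opened by trigger with iodide after compound preincubation; score built on the fluorescence ratio of max minus min over baseline; more negative score means more quench and so TMEM16A activation or potentiation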
ANO1 block: blocks the mouse calcium-activated chloride channel TMEM16A; HEK293 TMEM16A/YFP iodide influx fluorescence, ionomycin; normalized B-score (activity score, 25-100; higher = stronger inhibition) at 10 µM; 310,000 compounds, 1.2% hits; AID 588511;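 active = ratio plate-corrected score three or more library SD toward inhibition, starting fluorescence score within five deviations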;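 also: score derived from kinetic fluorescence span divided by baseline fluorescence per well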
MC4R barr agon: activates human MC4R beta-arrestin recruitment. P32245. activation, % at 8.9 µM. U2OS MC4R beta-arrestin complementation, luminescence; percent of melanotan II response, DMSO zero. 360,000 compounds, 0.98% hits;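 active = activation above a per-plate cutoff, the mean activation of sample wells on that plate plus 3 SD, cut at about 8% in these data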
HTR2A ag: mouse HTR2A agonism via beta-arrestin recruitment; 360,000 compounds, 0.66% hits; activation, % at 7.6 µM; P35363; CHO-K1 mHTR2A beta-arrestin complementation, luminescence; percent of 30 µM serotonin response;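 active = activation above a run cutoff, the mean activation of all tested compounds plus 3 SD, cut at about 14% in these data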;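 also: 0% = plate median of compound wells and 100% = 30 µM serotonin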
Target sequence (P35363 whole entry, looked up): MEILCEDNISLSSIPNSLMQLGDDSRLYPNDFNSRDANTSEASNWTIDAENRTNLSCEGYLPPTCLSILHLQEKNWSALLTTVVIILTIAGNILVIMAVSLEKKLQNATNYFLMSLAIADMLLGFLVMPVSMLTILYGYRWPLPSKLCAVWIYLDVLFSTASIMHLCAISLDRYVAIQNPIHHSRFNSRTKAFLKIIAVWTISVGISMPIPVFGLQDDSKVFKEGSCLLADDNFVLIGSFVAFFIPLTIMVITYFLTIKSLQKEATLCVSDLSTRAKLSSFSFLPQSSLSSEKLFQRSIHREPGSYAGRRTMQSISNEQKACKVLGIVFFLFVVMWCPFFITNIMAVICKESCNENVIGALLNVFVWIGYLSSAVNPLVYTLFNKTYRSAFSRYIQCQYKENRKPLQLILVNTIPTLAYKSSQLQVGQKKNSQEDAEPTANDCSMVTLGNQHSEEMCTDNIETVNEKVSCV
MC4R antagonist: human MC4R antagonism in cAMP assay; P32245; MC4R-expressing cells, MTII-stimulated cAMP, LANCE TR-FRET; inhibition, % at 6.5 µM; 360,000 compounds, 0.48% hits; AID 540295;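 active = inhibition above its plate's cutoff, the mean of tested wells on that plate plus 3 SD, cut at about 29% in these data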;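 also: 0% = Melanotan II alone and 100% = Melanotan II plus saturating MCL0020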
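System: U2OS cells stably expressing human melanocortin 4 receptor (MC4R). Reagent: Melanotan II challenge after compound preincubation. Doses: 6.5 µM. Times: 30-min compound, 1-h challenge, 1-h detection, room temperature. Measured by: TR-FRET with Eu-cAMP and labeled anti-cAMP, 671 nm. Replicates: singlicate.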
beta cell repl: MIN6 beta-cell proliferation induction; MIN6 cells proliferation, ATPlite luminescence, 48 h; cells starved in 0.2% serum; 100% = growth in 10% serum; proliferation, % at 10 µM; AID 2380; 330,000 compounds, 0.29% hits;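 active = compounds whose signal lies at least 3.5 SD above the mean of all wells on their plate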;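 also: 0% = DMSO-treated cells in low-serum medium and 100% = 10% serum control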
MC4R barr ag: human MC4R beta-arrestin agonism confirmation. shares compounds with MC4R barr agon. U2OS MC4R beta-arrestin recruitment, luminescence; scaled DMSO 0%, Melanotan II 100%. activation, % at 8.9 µM. 2,400 compounds, 31% hits;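 active = mean activation across replicates above the hit cutoff set in the earlier primary screen, cut at about 8% in these data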
MOR-DOR barr ag: activates mu-delta opioid heterodimer, MC4R agonist counter-screen; shares compounds with MC4R barr agon; U2OS PathHunter beta-arrestin, beta-gal luminescence; percent of deltorphin B response, DMSO zero; activation, % at 9.2 µM; 2,400 compounds, 5.8% hits;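 active = mean activation across replicates exceeds the hit threshold derived in the earlier primary screen, cut at about 18% in these data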;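 also: 100% = deltorphin B at 0.9 µM final and 0% = DMSO alone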
An asterisk follows results filed as active. Compounds with a hit are over-represented: about 3.4% of the library has one in this group of screens.

What do the screens show for `CCCc1cc(C(=O)NNC(=S)NC2CCCCC2)cs1`?
TMEM16A act: inactive; ANO1 block: inactive; MC4R barr agon: -2; HTR2A ag: -9; MC4R antagonist: 1; beta cell repl: -4

Results for Cc1ccc(SCC(=O)Nc2ccc(S(=O)(=O)Nc3ncccn3)cc2)cc1 ?
TMEM16A act: inactive; ANO1 block: inactive; MC4R barr agon: -3; HTR2A ag: -3; MC4R antagonist: 10; beta cell repl: -2

How did COCCNC(=O)C1(C)Cc2c(-c3ccc(N(C)C)cc3)ccnc2O1 (centres undefined) do in these assays?
MC4R barr agon: -1; HTR2A ag: 3; MC4R antagonist: -3

What do the screens show for `O=C1c2cccc([N+](=O)[O-])c2C(=O)N1c1cccnc1`?
TMEM16A act: inactive; ANO1 block: inactive; MC4R barr agon: 0; HTR2A ag: -2; MC4R antagonist: 19; beta cell repl: 2

What do the screens show for `O=C(NC1CCSc2ccccc21)c1ccc(C(F)(F)F)cc1` (centres undefined)?
TMEM16A act: inactive; ANO1 block: inactive; MC4R barr agon: 9.7*; HTR2A ag: -2; MC4R antagonist: 6; beta cell repl: 2; MC4R barr ag: 1; MOR-DOR barr ag: 5

How did COc1cccc(/C=C/C(=O)N(C)CC(=O)Nc2ccc(Cl)c(C(F)(F)F)c2)c1 do in these assays?
TMEM16A act: inactive; ANO1 block: inactive; MC4R barr agon: 12*; HTR2A ag: -7; MC4R antagonist: -3; beta cell repl: -5; MC4R barr ag: 1; MOR-DOR barr ag: 6

Results for COc1cccc(C(=O)Nc2ccc(NC(=O)c3cc4ccccc4o3)c(OC)c2)c1 ?
TMEM16A act: inactive; ANO1 block: inactive; MC4R barr agon: 10*; HTR2A ag: -3; MC4R antagonist: -2; beta cell repl: -2; MC4R barr ag: 6; MOR-DOR barr ag: 11

How did C=C(C)c1cc2c(ccc3ccc(=O)oc32)o1 do in these assays?
TMEM16A act: inactive; MC4R barr agon: -2; HTR2A ag: 0; MC4R antagonist: 6; beta cell repl: -5

Results for CCCn1c(CCNc2nc(-c3ccc(Cl)c([N+](=O)[O-])c3)cs2)nc2cc(Cl)c(Cl)cc21 ?
TMEM16A act: inactive; ANO1 block: inactive; MC4R barr agon: -1; HTR2A ag: -4; MC4R antagonist: 7; beta cell repl: -5

How did Cc1ccc2oc(-c3ccc(C)c(NC(=S)NC(=O)c4cccs4)c3)nc2c1 do in these assays?
TMEM16A act: inactive; ANO1 block: inactive; MC4R barr agon: 4; HTR2A ag: 1; MC4R antagonist: 6; beta cell repl: -6

Results for O=C(COc1cc(Cl)ccc1Cl)Nc1ccc2[nH]c(=O)[nH]c2c1 ?
TMEM16A act: inactive; ANO1 block: inactive; MC4R barr agon: 12*; HTR2A ag: 0; MC4R antagonist: 1; beta cell repl: -3; MC4R barr ag: 2; MOR-DOR barr ag: 7

What do the screens show for `COC(=O)C1=C(C)NC(C)=C(C(=O)OC)C1C(=O)OCC(=O)NC1CCCCC1C` (centres undefined)?
MC4R barr agon: -3; HTR2A ag: -5; MC4R antagonist: 6

How did O=C(CO/N=C/c1ccccc1OC(F)F)N1CCc2ccccc21 do in these assays?
TMEM16A act: inactive; ANO1 block: inactive; MC4R barr agon: 11*; HTR2A ag: -2; MC4R antagonist: 24; beta cell repl: 1; MC4R barr ag: -2; MOR-DOR barr ag: 10

How did CCCc1nnc(NS(=O)(=O)c2ccc(C)cc2)o1 do in these assays?
TMEM16A act: inactive; MC4R barr agon: -1; HTR2A ag: 0; MC4R antagonist: 0
